Some results are limits rather than exact numbers.

In series [1] the target is RNA-directed RNA polymerase (Hepacivirus hominis, UniProt O39930). In words: Inhibition of HCV NS5B RNA dependent RNA polymerase.
The target in series [2] is Human immunodeficiency virus type 1 reverse transcriptase (Human immunodeficiency virus 1, UniProt Q72547). In words: Inhibition of HIV reverse transcriptase.
A further series concerns the target DNA polymerase beta (Homo sapiens, UniProt P06746). In words: Inhibition of human polymerase beta.
A further series concerns the target NS3 (Hepatitis C virus, UniProt A3EZJ3). The series can be described thus: Inhibition of HCV helicase. On the set-up: species or system Hepacivirus hominis.
The subject of another series is Vero. The series can be described thus: Cytotoxicity against Vero cell line. As to conditions: Chlorocebus sabaeus. Format: functional, cell-based. In short, it runs like this:
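Cytotoxicity read by MTS assay on actively growing cells: Vero cells for line 1, clone A cells for line 2. IC50 was determined in each assay.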

The nature of series [3]: Permeability from apical to basolateral side of the Caco-2 cell. Format: ADME, cell-based. As to conditions: human, read-out: permeability. (In general: Caco-2 monolayers are a common model of the intestinal barrier.)
Series [4] in a line: Permeability at pH 7.4 by PAMPA assay. Type of series: ADME. The note with it: read-out: permeability.

RNA-directed RNA polymerase, sequence (O39930 whole entry): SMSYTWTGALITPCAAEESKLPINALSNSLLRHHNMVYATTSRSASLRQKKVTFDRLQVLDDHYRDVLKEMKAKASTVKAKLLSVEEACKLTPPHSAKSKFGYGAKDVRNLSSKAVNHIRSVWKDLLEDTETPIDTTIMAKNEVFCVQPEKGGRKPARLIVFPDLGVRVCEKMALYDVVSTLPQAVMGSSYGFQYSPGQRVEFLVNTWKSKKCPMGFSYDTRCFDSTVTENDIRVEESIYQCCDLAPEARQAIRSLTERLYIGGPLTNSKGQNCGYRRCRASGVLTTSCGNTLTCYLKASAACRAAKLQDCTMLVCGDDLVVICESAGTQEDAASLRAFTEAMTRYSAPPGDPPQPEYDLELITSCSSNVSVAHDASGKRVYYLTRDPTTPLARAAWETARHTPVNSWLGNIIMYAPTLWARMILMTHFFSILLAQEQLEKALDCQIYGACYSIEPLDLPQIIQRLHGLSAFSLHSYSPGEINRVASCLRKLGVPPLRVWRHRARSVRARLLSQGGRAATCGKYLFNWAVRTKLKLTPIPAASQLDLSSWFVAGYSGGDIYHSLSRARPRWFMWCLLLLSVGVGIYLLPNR
NS3, sequence (A3EZJ3 whole entry): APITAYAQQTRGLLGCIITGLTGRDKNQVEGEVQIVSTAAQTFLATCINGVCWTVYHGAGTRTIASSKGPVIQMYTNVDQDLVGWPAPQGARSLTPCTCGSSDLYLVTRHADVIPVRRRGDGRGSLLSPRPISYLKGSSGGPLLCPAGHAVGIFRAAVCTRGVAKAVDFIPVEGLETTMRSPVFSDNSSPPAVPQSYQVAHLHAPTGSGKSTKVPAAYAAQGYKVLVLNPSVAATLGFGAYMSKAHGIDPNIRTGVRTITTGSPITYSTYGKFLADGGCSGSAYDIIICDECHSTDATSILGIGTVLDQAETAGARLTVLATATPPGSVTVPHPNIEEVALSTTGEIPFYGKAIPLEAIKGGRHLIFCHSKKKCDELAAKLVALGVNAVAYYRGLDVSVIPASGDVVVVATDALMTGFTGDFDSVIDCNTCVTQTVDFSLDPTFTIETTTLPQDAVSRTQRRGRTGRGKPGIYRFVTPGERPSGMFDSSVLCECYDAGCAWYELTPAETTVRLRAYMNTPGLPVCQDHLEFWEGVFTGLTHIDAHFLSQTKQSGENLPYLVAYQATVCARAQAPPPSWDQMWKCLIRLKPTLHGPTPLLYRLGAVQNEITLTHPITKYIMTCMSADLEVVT

With `O=C(O)[C@@H]1CCCN1S(=O)(=O)c1cc(Cl)cc(Cl)c1`, the IC50 (in general, the midpoint of a concentration-inhibition curve) in series [1] is above 20000 nM.
On the same count and under the same terms, under `O=C(O)[C@@H]1CCCN1S(=O)(=O)c1cc(F)cc(Cl)c1O` stands 2100 nM; under `O=C(O)[C@@H]1CCCN1S(=O)(=O)c1cc(Cl)cc(Cl)c1O`, 770 nM.
The same measure, in the same setting: under `Cc1cc(NC(=O)c2ccccc2)c(S(=O)(=O)N2CCC[C@H]2C(=O)O)cc1Cl` stands above 20000 nM; under `Nc1ccccc1S(=O)(=O)N1CCC[C@H]1C(=O)O`, above 20000 nM; under `Cc1cc(N)c(S(=O)(=O)N2CCC[C@H]2C(=O)O)cc1Cl`, 5950 nM.
On the same count and under the same terms, under `O=C(O)[C@@H]1CCCCN1S(=O)(=O)c1cc(Cl)cc(Cl)c1O` stands 2000 nM.
In series [1], `O=C(O)[C@H]1CCCCN1S(=O)(=O)c1cc(Cl)cc(Cl)c1O` returned an IC50 of 7100 nM.
Consider `Cc1cc(S(=O)(=O)N2CCC[C@H]2C(=O)O)c(N)cc1Cl`, for which the results for the concentration for half-maximal inhibition (IC50) (in series [2]; at DNA polymerase beta; against NS3) were above 100 µM, above 100 µM and above 75 µM, respectively.
For `O=C(O)[C@@H]1CCCN1S(=O)(=O)c1cc(Cl)cc(Br)c1O`, in series [1], the midpoint of inhibition, the IC50, lay at 260 nM.
`O=C(O)[C@@H]1CCCN1S(=O)(=O)c1cc(Cl)c(Cl)c(Cl)c1O`: the IC50 was above 100 µM with Vero and 80 nM in series [1]. Further, in series [3], the Papp A→B was found to be 0.4 ×10⁻⁶ cm/s. In series [4], the Papp came out at 0.02 ×10⁻⁶ cm/s.
`O=S(=O)(c1cc(Cl)cc(Cl)c1O)N1CCC[C@H]1c1nn[nH]n1` returned an IC50 in series [1] of 560 nM.
Same read-out and setting: in the case of `CC(=O)Nc1cc(C)c(Cl)cc1S(=O)(=O)N1CCC[C@H]1C(=O)O` it was above 20000 nM; in that of `COC(=O)[C@@H]1CCCN1S(=O)(=O)c1cc(Cl)cc(Cl)c1O`, above 20000 nM.
In series [1], `O=S(=O)(c1cc(Cl)cc(Cl)c1O)N1CCCC1` showed an IC50 of 4800 nM.
On the same count and under the same terms, under `O=C(O)[C@H]1CCCN1S(=O)(=O)c1cc(Cl)cc(Cl)c1O` stands 7900 nM.
Turning to `N#C[C@@H]1CCCN1S(=O)(=O)c1cc(Cl)cc(Cl)c1O`, the 50% inhibitory concentration (IC50) in series [1] was found to be 1400 nM.
Still for that read-out and setting: under `O=C(O)C1CSCN1S(=O)(=O)c1cc(Cl)cc(Cl)c1O` (single isomer, unassigned; 33) stands 240 nM; under `O=C(O)C1CSCN1S(=O)(=O)c1cc(Cl)cc(Cl)c1O` (single isomer, unassigned; 34), 1700 nM.

The record behind these values is ChEMBL document CHEMBL1147722, “Discovery of proline sulfonamides as potent and selective hepatitis C virus NS5b polymerase inhibitors. Evidence for a new NS5b polymerase binding site” (J Med Chem, 2006).
